ChEMBL document CHEMBL1149292, “A rational utilization of high-throughput screening affords selective, orally bioavailable 1-benzyl-3-carboxyazetidine sphingosine-1-phosphate-1 receptor agonists” (J Med Chem, 2004)

Legend:
[1] = target: T1, Sphingosine 1-phosphate receptor 1 (Homo sapiens, UniProt P21453); assay: Displacement of [33P]sphingosine 1 phosphate from human S1P1 receptor expressed in CHO cells; type: cell-based
[2] = target: Sphingosine 1-phosphate receptor 3 (Homo sapiens, UniProt Q99500); assay: Displacement of [33P]sphingosine 1 phosphate from human S1P3 receptor expressed in CHO cells; type: cell-based
Sequence of Sphingosine 1-phosphate receptor 3 (Q99500 whole entry): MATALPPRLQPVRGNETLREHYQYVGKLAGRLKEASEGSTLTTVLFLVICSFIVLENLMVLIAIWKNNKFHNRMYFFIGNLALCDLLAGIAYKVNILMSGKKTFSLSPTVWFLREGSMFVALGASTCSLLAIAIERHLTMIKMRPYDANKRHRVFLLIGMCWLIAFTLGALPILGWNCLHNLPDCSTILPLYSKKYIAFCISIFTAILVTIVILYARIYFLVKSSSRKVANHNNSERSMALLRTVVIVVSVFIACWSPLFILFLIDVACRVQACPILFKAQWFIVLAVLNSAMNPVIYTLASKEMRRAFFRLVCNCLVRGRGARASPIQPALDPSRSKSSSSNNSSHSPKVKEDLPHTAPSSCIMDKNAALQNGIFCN

[3] = target: Sphingosine 1-phosphate receptor 5 (Homo sapiens, UniProt Q9H228); assay: Displacement of [33P]sphingosine 1 phosphate from human S1P5 receptor expressed in CHO cells; type: cell-based
Sequence of Sphingosine 1-phosphate receptor 5 (Q9H228 whole entry): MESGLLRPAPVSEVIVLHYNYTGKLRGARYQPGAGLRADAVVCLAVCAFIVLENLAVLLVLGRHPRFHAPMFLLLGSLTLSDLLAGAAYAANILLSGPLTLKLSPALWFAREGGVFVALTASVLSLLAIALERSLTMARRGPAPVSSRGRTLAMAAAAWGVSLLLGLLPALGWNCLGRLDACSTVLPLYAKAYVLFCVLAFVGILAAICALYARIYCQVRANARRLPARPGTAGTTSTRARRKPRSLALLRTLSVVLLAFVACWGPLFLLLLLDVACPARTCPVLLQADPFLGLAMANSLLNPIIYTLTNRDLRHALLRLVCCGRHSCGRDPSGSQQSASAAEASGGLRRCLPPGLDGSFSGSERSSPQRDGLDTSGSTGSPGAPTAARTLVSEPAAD
Procedure, shortened: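 Competition binding with [33P]-labeled S1P on membranes of CHO cells stably expressing each human S1P receptor. Values are the mean of n = 3 determinations.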

[4] = target: T1, Sphingosine 1-phosphate receptor 1; assay: Activity at human S1P1 receptor expressed in CHO cells by [35S]GTPgammaS binding assay; type: functional, cell-based
Procedure, shortened: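 Agonism measured as ligand-induced [35S]-GTPγS binding to membranes of CHO cells stably expressing the human S1P receptor.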

Mus musculus = assay: Decrease in peripheral blood lymphocytes in po dosed mouse after 3 hrs; type: functional
Procedure, shortened: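 Compound given orally to mice. Peripheral blood lymphocyte counts taken 3 h after dosing, expressed as average percent decrease in n = 3 animals versus controls (n = 3). ED50 from dose-titration.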

[5] = Half life in rat at 2 mg/kg, po and 1 mg/kg, iv; type: ADME, organism-based; details: in vivo
Procedure, shortened: (§1)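 Rat PK at 2.0 mpk po and 1.0 mpk iv. Plasma compound levels measured.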

[6] = Bioavailability in rat at 2 mg/kg, po and 1 mg/kg, iv; type: ADME, organism-based; details: in vivo; procedure, shortened: as §1
[7] = Plasma concentration in femoral artery cannulated Lewis rat at 3 mg/kg, po after 48 hrs; type: ADME, organism-based; set-up: dose 3 mg/kg, route oral
Procedure, shortened: (§2)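 Femoral artery cannulated Lewis rats (n = 3) got a single 3 mpk oral dose. Compound plasma concentration (nM) was measured serially over time up to 72 h postdose. Peripheral blood lymphocyte counts were taken in parallel at the same time points. The same animals were later given a second 3 mpk oral dose.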

[8] = Plasma concentration in femoral artery cannulated Lewis rat at 3 mg/kg, po after 56 hrs; type: ADME, organism-based; set-up: dose 3 mg/kg, route oral; procedure, shortened: as §2
Rattus norvegicus [9] = assay: Decrease in peripheral blood lymphocyte counts in femoral artery cannulated Lewis rat at 3 mg/kg, po after 0.5 hrs; type: functional
Procedure, shortened: (§3)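 Femoral artery cannulated Lewis rats (n = 3) given a single 3 mpk oral dose. PBL counts and plasma compound concentration sampled over time up to 72 h postdose. A repeat 3 mpk po challenge was given to the same animals.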

Rattus norvegicus [10] = assay: Decrease in peripheral blood lymphocyte counts in femoral artery cannulated Lewis rat at 3 mg/kg, po after 2 hrs; type: functional; procedure, shortened: as §3
Rattus norvegicus [11] = assay: Decrease in peripheral blood lymphocyte counts in femoral artery cannulated Lewis rat at 3 mg/kg, po after 4 hrs; type: functional; procedure, shortened: as §3
Rattus norvegicus [12] = assay: Decrease in peripheral blood lymphocyte counts in femoral artery cannulated Lewis rat at 3 mg/kg, po after 6 hrs; type: functional; procedure, shortened: as §3
Rattus norvegicus [13] = assay: Decrease in peripheral blood lymphocyte counts in femoral artery cannulated Lewis rat at 3 mg/kg, po after 20 hrs; type: functional; procedure, shortened: as §3
Rattus norvegicus [14] = assay: Decrease in peripheral blood lymphocyte counts in femoral artery cannulated Lewis rat at 3 mg/kg, po after 32 hrs; type: functional; procedure, shortened: as §3
Rattus norvegicus [15] = assay: Decrease in peripheral blood lymphocyte counts in femoral artery cannulated Lewis rat at 3 mg/kg, po after 48 hrs; type: functional; procedure, shortened: as §3
[16] = Cmax in rat at 2 mg/kg, po and 1 mg/kg, iv; type: ADME, organism-based; details: in vivo; procedure, shortened: as §1
Canis familiaris = assay: Plasma clearance in Beagle dog at 1 mg/kg, po and 0.5 mg/kg, iv; type: ADME, organism-based, Canis lupus familiaris; details: in vivo
Procedure, shortened: (§4)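 Single-dose PK at 1.0 mpk po and 0.5 mpk iv. Plasma compound levels measured.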

[17] = Plasma clearance in rhesus monkey at 1 mg/kg, po and 0.5 mg/kg, iv; type: ADME, organism-based, Macaca mulatta; procedure, shortened: as §4
[18] = Volume of distribution at steady state in rhesus monkey at 1 mg/kg, po and 0.5 mg/kg, iv; type: ADME, organism-based, Macaca mulatta; details: in vivo, read-out: Vdss
[19] = Plasma concentration in femoral artery cannulated Lewis rat at 3 mg/kg, po after 0.25 hrs; type: ADME, organism-based; set-up: dose 3 mg/kg, route oral; procedure, shortened: as §3
[20] = Plasma concentration in femoral artery cannulated Lewis rat at 3 mg/kg, po after 2 hrs; type: ADME, organism-based; set-up: dose 3 mg/kg, route oral; procedure, shortened: as §2
[21] = Plasma concentration in femoral artery cannulated Lewis rat at 3 mg/kg, po after 6 hrs; type: ADME, organism-based; set-up: dose 3 mg/kg, route oral; procedure, shortened: as §2
[22] = Plasma concentration in femoral artery cannulated Lewis rat at 3 mg/kg, po after 12 hrs; type: ADME, organism-based; set-up: dose 3 mg/kg, route oral; procedure, shortened: as §2
[23] = Plasma concentration in femoral artery cannulated Lewis rat at 3 mg/kg, po after 24 hrs; type: ADME, organism-based; set-up: dose 3 mg/kg, route oral; procedure, shortened: as §2
[24] = Half life in Beagle dog at 1 mg/kg, po and 0.5 mg/kg, iv; details: in vivo

T1 sequence (P21453 whole entry): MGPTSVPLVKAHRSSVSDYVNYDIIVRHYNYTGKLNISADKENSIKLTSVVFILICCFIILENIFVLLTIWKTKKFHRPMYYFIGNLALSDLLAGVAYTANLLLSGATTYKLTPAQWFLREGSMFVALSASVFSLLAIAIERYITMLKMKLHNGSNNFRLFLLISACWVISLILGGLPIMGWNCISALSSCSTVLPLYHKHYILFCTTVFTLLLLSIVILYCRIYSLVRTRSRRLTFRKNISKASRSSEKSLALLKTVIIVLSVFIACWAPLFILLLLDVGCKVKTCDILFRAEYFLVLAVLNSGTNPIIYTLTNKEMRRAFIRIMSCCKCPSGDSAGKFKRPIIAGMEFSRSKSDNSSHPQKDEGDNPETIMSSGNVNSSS

For `O=C(O)C1CN(Cc2ccc(OCc3cc(-c4ccccc4)c(C(F)(F)F)s3)cc2)C1`, the IC50 [1] was 1.2 nM (antagonist), the IC50 [2] was 530 nM (antagonist) and the IC50 [3] was 23 nM (antagonist). The EC50 [4] was 0.5 nM (agonist), the ED50 (Mus musculus) was 0.44 mg/kg and the half-life [5] was 6.7 h. The bioavailability [6] was 79%, the concentration at 48 h [7] was 13 nM and the concentration at 56 h [8] was 10 nM. It also gave an Activity (Rattus norvegicus [9]) of 4200 µL⁻¹, an Activity (Rattus norvegicus [10]) of 1770 µL⁻¹ and an Activity (Rattus norvegicus [11]) of 1130 µL⁻¹. It also gave an Activity (Rattus norvegicus [12]) of 1330 µL⁻¹, an Activity (Rattus norvegicus [13]) of 1530 µL⁻¹ and an Activity (Rattus norvegicus [14]) of 1800 µL⁻¹. It also gave an Activity (Rattus norvegicus [15]) of 4000 µL⁻¹, a Cmax [16] of 300 nM and a clearance (Canis familiaris) of 2.2 mL/min/kg. For the same compound, the clearance [17] was 1.5 mL/min/kg, the Vd [18] was 1.4 L/kg and the concentration at 0.25 h [19] was 72 nM. It also gave a concentration at 2 h [20] of 310 nM, a concentration at 6 h [21] of 380 nM and a concentration at 12 h [22] of 280 nM. For the same compound, the concentration at 24 h [23] was 120 nM and the half-life [24] was 9.7 h.
